Test [1] addresses Aldo-keto reductase family 1 member B1 (Bos taurus) (UniProt P16116). Nature of the test: Inhibition of aldose reductase activity in partially purified bovine lens preparation at 4*10 e-8 M.
Test [2] deals with Rattus norvegicus. The test can be described thus: Tested for in vivo inhibition of galactitol accumulation in the lens of galactose-fed rats at the dose of 46.1 (mg/kg/day); NS=Not significant. The conditions noted are these: Lens of camera-type eye. The class given is functional, organism-based.
Test [3] concerns Rattus norvegicus. The test can be described thus: Tested for in vivo inhibition of galactitol accumulation in the sciatic nerve of galactose-fed rats at the dose of 46.1 (mg/kg/day); NS=Not significant. In kind it is functional, organism-based. In short, it runs like this: (§1)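 Rats were given a 20% galactose diet for 4 days, with the test compound administered in the diet. Sciatic nerve galactitol accumulation was measured, and activity is given as % inhibition at the stated daily dose (mg/kg/day). Values are mean ± SEM, n = 6 animals; p < 0.01 unless indicated. NS means no significant inhibition of polyol accumulation.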

In test [4] the target is Aldo-keto reductase family 1 member B1 (Bos taurus) (UniProt P16116). Nature of the test: Inhibition of aldose reductase activity in partially purified bovine lens preparation at 10e-5 M. The method in brief:
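Partially purified bovine lens aldose reductase. Reduction of DL-glyceraldehyde substrate followed spectrophotometrically. Activity expressed as average inhibition at the tested concentrations, 1×10^-5, 1×10^-6, 1×10^-7 and 4×10^-6 M as printed; IC50 in M where given.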

Test [5] relates to Rattus norvegicus. The test can be described thus: Tested for in vivo inhibition of galactitol accumulation in the sciatic nerve of galactose-fed rats at the dose of 97.1 (mg/kg/day); NS=Not significant. In kind it is functional, organism-based. The method in brief: (§2)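 Rats fed a 20% galactose diet for 4 days, with test compound given in the diet at the stated daily dose (mg/kg/day). Read-out is inhibition of galactitol (polyol) accumulation in sciatic nerve. Values are % inhibition, mean ± SEM of six animals; p < 0.01 unless marked (some p < 0.05). NS = no significant inhibition of polyol accumulation. Tolrestat was the reference standard.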

Test [6] relates to Rattus norvegicus. Nature of the test: Tested for in vivo inhibition of galactitol accumulation in the lens of galactose-fed rats at the dose of 97.1 (mg/kg/day); NS=Not significant. The class given is functional, organism-based. The conditions noted are these: Lens of camera-type eye. The method in brief: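 Galactosemic rats were fed 20% galactose for 4 days, with the compound mixed into the diet. […] galactitol accumulation was measured, and activity is given as % inhibition at the stated daily dose (mg/kg/day). Values are mean ± SEM of six animals; p < 0.01 unless indicated. NS means no significant inhibition of polyol accumulation.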

The subject of test [7] is Rattus norvegicus. Nature of the test: Tested for in vivo inhibition of galactitol accumulation in the sciatic nerve of galactose-fed rats at the dose of 9.9 (mg/kg/day); NS=Not significant. The class given is functional, organism-based. In short, it runs like this: as §2
In test [8] the test system is Rattus norvegicus. The test can be described thus: Tested for in vivo inhibition of galactitol accumulation in the sciatic nerve of galactose-fed rats. at the dose of 1.0 (mg/kg/day); NS=Not significant. In kind it is functional, organism-based. The method in brief: as §2
In test [9] the test system is Rattus norvegicus. The test can be described thus: Tested for in vivo inhibition of galactitol accumulation in the sciatic nerve of galactose-fed rats at the dose of 24.1 (mg/kg/day); NS=Not significant. In kind it is functional, organism-based. The method in brief:
as §1

Test [10] relates to Rattus norvegicus. Nature of the test: Tested for in vivo inhibition of galactitol accumulation in the lens of galactose-fed rats at the dose of 24.1 (mg/kg/day); NS=Not significant. In kind it is functional, organism-based. Particulars: Lens of camera-type eye.
Test [11] concerns Rattus norvegicus. The test can be described thus: Tested for in vivo inhibition of galactitol accumulation in the lens of galactose-fed rats at the dose of 24 (mg/kg/day); NS=Not significant. The class given is functional, organism-based. The conditions noted are these: Lens of camera-type eye.
The subject of test [12] is Rattus norvegicus. The test can be described thus: Tested for in vivo inhibition of galactitol accumulation in the sciatic nerve of galactose-fed rats at the dose of 24; NS=Not significant. The class given is functional, organism-based. The method in brief: as §1
For test [13], the system named is Rattus norvegicus. Nature of the test: Tested for in vivo inhibition of galactitol accumulation in the sciatic nerve of galactose-fed rats at the dose of 26.2 (mg/kg/day); NS=Not significant. In kind it is functional, organism-based. In short, it runs like this:
as §1

Test [14] deals with Rattus norvegicus. The test can be described thus: Tested for in vivo inhibition of galactitol accumulation in the sciatic nerve of galactose-fed rats at the dose of 24 (mg/kg/day); NS=Not significant. The class given is functional, organism-based. In short, it runs like this: as §1
Test [15] addresses Aldo-keto reductase family 1 member B1 (Bos taurus) (UniProt P16116). Nature of the test: Compound was tested in vitro for inhibition of aldose reductase activity in partially purified bovine lens preparation at 10 e-8 M.
In test [16] the test system is Rattus norvegicus. The test can be described thus: Tested for in vivo inhibition of galactitol accumulation in the sciatic nerve of galactose-fed rats.4.9 (mg/kg/day); NS=Not significant. In kind it is functional, organism-based. In short, it runs like this: as §2
In test [17] the test system is Rattus norvegicus. The test can be described thus: Tested for in vivo inhibition of galactitol accumulation in the lens of galactose-fed rats at the dose of 4.9 (mg/kg/day); NS=Not significant. The class given is functional, organism-based. The conditions noted are these: Lens of camera-type eye.
The subject of test [18] is Rattus norvegicus. Nature of the test: Tested for in vivo inhibition of galactitol accumulation in the lens of galactose-fed rats at the dose of 25.0 (mg/kg/day); NS=Not significant. The class given is functional, organism-based. Particulars: Lens of camera-type eye.
The test system of test [19] is Rattus norvegicus. The test can be described thus: Tested for in vivo inhibition of galactitol accumulation in the sciatic nerve of galactose-fed rats. at the dose of 25.0 (mg/kg/day); NS=Not significant. In kind it is functional, organism-based. The method in brief: as §2
For test [20], the system named is Rattus norvegicus. Nature of the test: Tested for in vivo inhibition of galactitol accumulation in the sciatic nerve of galactose-fed rats at the dose of 47.9 (mg/kg/day). The class given is functional. The method in brief: as §1
For test [21], the system named is Rattus norvegicus. The test can be described thus: Tested for in vivo inhibition of galactitol accumulation in the lens of galactose-fed rats at the dose of 47.9 (mg/kg/day). The class given is functional, Lens of camera-type eye.
For test [22], the system named is Rattus norvegicus. The test can be described thus: Tested for in vivo inhibition of galactitol accumulation in the sciatic nerve of galactose-fed rats at the dose of 10.0 (mg/kg/day); NS=Not significant. In kind it is functional, organism-based. In short, it runs like this:
as §1

Molecules are shown by their SMILES. Active and inactive are the calls of the source. No cut-off for these calls is given here.

One may read the inhibition as the share of the control response that was lost under treatment. Consider `COc1ccc2c(c1)C(=O)N(Cc1ccc(Br)cc1F)C(=O)C2CC(=O)O` (configuration not stated), for which the inhibition in test [1] was 61%. The inhibition result with Rattus norvegicus [2] and with Rattus norvegicus [3] was “inactive” in each case.

Regarding `CCCCN1C(=O)c2ccccc2C(CC(=O)NC(=O)OC)C1=O` (configuration not stated), the inhibition entry (in test [4]; in the test with Rattus norvegicus [5]; with Rattus norvegicus [6]) was “inactive” throughout.

Turning to `CON1C(=O)CC2(C(=O)N(Cc3ccc(Br)cc3F)C(=O)c3ccccc32)C1=O` (configuration not stated), the inhibition result (in [4]; in the test on Rattus norvegicus [7]) was “inactive” throughout.

In the case of `CCCCN1C(=O)CC2(C1=O)C(=O)N(Cc1ccc(Br)cc1F)C(=O)c1ccc(F)cc12` (configuration not stated), the inhibition result (in [4]; in the test on Rattus norvegicus [8]) was “inactive” throughout.

As to `CONC(=O)CC1C(=O)N(Cc2ccc(Br)cc2F)C(=O)c2ccccc21` (configuration not stated), the inhibition in test [4] was 45%. The inhibition entry with Rattus norvegicus [9] and with Rattus norvegicus [10] was “inactive” in each case.

As for `O=C(O)CC1C(=O)N(Cc2nc3cc(C(F)(F)F)ccc3s2)C(=O)c2ccccc21` (configuration not stated), the inhibition in [1] stood at 65%. The inhibition entry with Rattus norvegicus [11] and with Rattus norvegicus [12] was “inactive” in each case.

Turning to `O=C(O)CN1C(=O)CC2(C1=O)C(=O)N(Cc1ccc(Br)cc1F)C(=O)c1ccc(F)cc12` (configuration not stated), the inhibition in test [4] amounted to 60%. In addition, the inhibition entry in the test with Rattus norvegicus [13] was “inactive”.

For the compound `O=C(O)CC1C(=O)N(Cc2nc3cc(C(F)(F)F)ccc3s2)C(=O)c2ccc(F)cc21` (configuration not stated), the inhibition in test [1] was found to be 62%. The inhibition result with Rattus norvegicus [14] and in the test with Rattus norvegicus [11] was “inactive” throughout.

Turning to `CN1C(=O)c2ccc(Cl)cc2C(CC(=O)O)C1=O` (configuration not stated), the inhibition in test [15] was found to be 35%. Further, the inhibition result in the test with Rattus norvegicus [16] and with Rattus norvegicus [17] was “inactive” throughout.

As for `O=C(O)CC1C(=O)N(Cc2ccc(Br)cc2F)C(=O)c2ccc(Cl)cc21` (configuration not stated), the inhibition in test [1] was 57%. Also, the inhibition entry in the test with Rattus norvegicus [18] and in the test with Rattus norvegicus [19] was “inactive” each time.

The term Inhibition denotes the share of the control response that was lost under treatment. As for `COC(=O)NC(=O)CC1C(=O)N(C)C(=O)c2ccc(C(F)(F)F)cc21` (configuration not stated), the inhibition in test [4] came out at 51%. The Inhibition in the test on Rattus norvegicus [20] was found to be 52%; with Rattus norvegicus [21], 26%.

For the compound `O=C1CC2(C(=O)N1CC(F)(F)F)C(=O)N(Cc1ccc(Br)cc1F)C(=O)c1ccccc12` (configuration not stated), the inhibition entry (in test [4]; with Rattus norvegicus [22]) was “inactive” throughout.

The record behind these values is ChEMBL document CHEMBL1127562, “N-substituted spirosuccinimide, spiropyridazine, spiroazetidine, and acetic acid aldose reductase inhibitors derived from isoquinoline-1,3-diones. 2” (J Med Chem, 1994).
